# VIM-2 inh: blocks Pseudomonas aeruginosa VIM-2 metallo-beta-lactamase. purified VIM-2, nitrocefin hydrolysis, epi-absorbance fluorescence. inhibition, % at 5.6 µM. AID 1527. 290,000 compounds, 0.89% hits;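 active = inhibition above the mean of all tested compounds plus 3 SD, cutoff set per screening run, cut at about 7.5% in these data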;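 note: red hydrolysis product quenches plate fluorescence so inhibitors raise well fluorescence; 0% = enzyme with DMSO and 100% = DMSO without enzyme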
# Runt-SMMHC FRET: inhibitors of human RUNX1 Runt domain binding to CBFb-SMMHC; Q01196+Q13951; Cerulean-Runt/Venus-CBFb-SMMHC FRET ratio 530/480, 1 h; inhibition, % at 20 µM; 220,000 compounds, 0.74% hits;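 active = mean inhibition across duplicate retests at 20 µM reaching about 50%, limit read from the data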;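 note: 0% = DMSO wells and 100% = wells with excess untagged CBFb-SMMHC; inhibitors lower the FRET ratio by blocking Runt binding to CBFb-SMMHC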
# Runt-CBFb FRET: inhibitors of human RUNX1 Runt domain binding to CBFb. Q01196+Q13951. Cerulean-Runt/Venus-CBFb FRET ratio 530/480, 1 h. inhibition, % at 20 µM. 220,000 compounds, 0.46% hits. AID 1496;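 active = inhibition over about 50% at 20 µM in the single-dose screen, limit read from the data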;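 note: 0% = DMSO wells and 100% = excess unlabeled CBFb competitor control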
#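 Buffer or medium: Tris pH 7.5 buffer with BSA. Assay system: Cerulean-labeled Runt domain protein. Amount: each fluorescent fusion protein 100 nM. Read-out basis: loss of energy transfer signal. Incubation: 1 h compound exposure, room temperature. Probe or stimulus: Venus-CBFb binding partner, 100 nM. Detection: FRET, excitation 422 nm, emission at 530 and 480 nm.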
# IMP-1 inhibitor: inhibitors of Pseudomonas aeruginosa IMP-1 metallo-beta-lactamase; AID 1556; inhibition, % at 5.6 µM; 290,000 compounds, 0.45% hits; purified IMP-1, nitrocefin hydrolysis, epi-absorbance fluorescence;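 active = inhibition above the mean plus 3 SD of all compounds in the same screening run, cut at about 4.5% in these data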;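 note: 0% = IMP-1 with DMSO and 100% = DMSO wells lacking enzyme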
#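 Assay system: purified IMP-1; Quantity: IMP-1 0.2 nM before substrate addition; Medium: HEPES buffer pH 7.1 with ZnSO4 and Brij 35; Incubation: 15 min enzyme–compound preincubation, then 25 min nitrocefin reaction, 25 °C; Signal: fluorescence quenching readout, ex 480/em 530 nm; Controls: DMSO with and without IMP-1; Repeats: singlicate testing.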
# RanGTP-Imp inh: inhibitors of RanGTP-importin-beta interaction, primary screen, biochemical, FRET, CFP-Ran, YFP-importin-beta, homogeneous | cell-free CFP-Ran/YFP-importin-beta FRET ratio | inhibition, % (test concentration not listed) | 300,000 compounds, 1.1% hits | AID 2216;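 active = more than half of the replicate wells show a fall in the fluorescence ratio signal beyond about 16%, limit read from the data, passing the limit was not always enough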;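 note: 0% = DMSO wells and 100% = Ran loaded with GDP instead of GTP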
# Numbers without * were called inactive; ? = inconclusive; . = no result shown. In the library only some 2.6% were active in any assay of this set; here they are far more common.
SMILES,VIM-2 inh,Runt-SMMHC FRET,Runt-CBFb FRET,IMP-1 inhibitor,RanGTP-Imp inh
CCN(CC(=O)NCc1ccncc1)S(=O)(=O)c1ccccc1,-2.4,.,.,-2.3,2.8
Cc1cccn2c(=O)c3cc(C(=O)NC4CCCC4)c(=N)n(C4CCCCC4)c3nc12,1.5,.,.,-2.3,174.9*
CN1C(=O)/C(=C/c2coc3ccc(O)cc3c2=O)SC1=S,-2.6,-8.6,-1.9,-2.5,?
CCN1CCc2nc(SCC(=O)Nc3ccc(OC)cc3)c(C#N)cc2C1,-5.2,94.1*,21.2,-3.7,?
CCCCN1C(=O)/C(=C/C=C2\Oc3ccccc3N2CC)SC1=S,-4.2,-46.9,3.7,-0.3,-5.9
N#CC1=C(N)Oc2cc(N)ccc2C1c1cccnc1 (stereo not drawn),-3.5,-3.5,-4.2,-1.4,23.7*

# Screening results: PubChem, several laboratories
